Measured values published in ChEMBL document CHEMBL3414483, “New heterocyclic hybrids of pyrazole and its bioisosteres: design, synthesis and biological evaluation as dual acting antimalarial-antileishmanial agents” (Eur J Med Chem, 2015).
In brackets after ≈: the same amount, converted by molar mass. Activity calls are given as the source filed them. No cut-off for these calls is given here.

Legend:
[1] = test system: Plasmodium berghei; assay: Antimalarial activity against Plasmodium berghei str. ANKA infected in Swiss albino mouse assessed as parasitemia at 0.048 mmol/kg/day, po qd […] by microscopic analysis relative to control; assay type: functional
How it was run: (§1)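 Four-day suppressive test. Mice were infected iv on day 0 with 0.2 ml of 2 × 10^7 P. berghei ANKA-parasitized erythrocytes from a donor mouse, diluted in saline. From 2 h post-infection they were dosed orally at 0.048 mmol/kg/day for days 0–3, five mice per group. The vehicle was 7% Tween and 3% ethanol in water. On day 4, Giemsa smears were scored over 5 fields of about 100 RBC each. Suppression was calculated relative to the vehicle group, taken as 100%.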

[2] = test system: Plasmodium berghei; assay: Antimalarial activity against Plasmodium berghei str. ANKA infected in Swiss albino mouse assessed as survival at 0.048 mmol/kg/day, po qd for 3 days by microscopic analysis relative to control; assay type: functional
How it was run: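 P. berghei ANKA infected mice, 4-day suppressive test. Day 0: 0.2 ml of 2 x 10^7 parasitized erythrocytes given i.v. (donor blood, 20-30% parasitemia, diluted in saline). Oral dosing at 0.048 mmol/kg/day from 2 h post-infection, then days 1-3 at 24 h intervals. Vehicle 7% Tween, 3% ethanol in water. Five mice/group. Survival time recorded per mouse; mean compared with vehicle group.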

[3] = test system: Plasmodium berghei; assay: Antimalarial activity against Plasmodium berghei str. ANKA infected in Swiss albino mouse assessed as supression of parasitemia at 0.048 mmol/kg/day, po qd for 3 days by microscopic analysis relative to control; assay type: functional; how it was run: as §1
[4] = test system: Leishmania aethiopica; assay: Antileishmanial activity against promastigote stage of Leishmania aethiopica after 24 hrs by alamar blue staining-based […]; assay type: functional, organism-based
How it was run: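 L. aethiopica promastigotes, 3 × 10^6 per well, given compounds from DMSO stocks in three-fold dilutions at 10 to 0.04 µg/ml (final DMSO ≤0.1%), in duplicate, at room temperature (21 ± 1 °C). Alamar blue (resazurin) was added after 24 h and absorbance read 48 h later at 540 and 630 nm. Negative control was parasites, medium and DMSO.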

[5] = test system: Leishmania aethiopica; assay: Antileishmanial activity against amastigote stage of Leishmania aethiopica after 72 hrs by resazurin staining-based fluorescence assay; assay type: functional, organism-based
How it was run: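 Axenic L. aethiopica amastigotes (50 µl of 2 × 10^7 cells/ml) exposed to serial dilutions at final 0.04–10 µg/ml for 72 h at 31 °C, humidified, 5% CO₂. Resazurin was added at 68 h and fluorescence read at 72 h (ex 530/em 590 nm). EC50 from sigmoidal dose–response fits, mean ± SD of triplicate experiments run in duplicate. Controls were medium alone and 1% DMSO.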

Structure (SMILES)	Activity [1] [%]	Activity [2]	Activity [3] [%]	IC50 [4] [µg/mL]	IC50 [5] [µg/mL]	Survival [2] [days]
CCN(CC)CCCC(C)Nc1ccnc2cc(Cl)ccc12.O=P(O)(O)O.O=P(O)(O)O (stereo not given) [CHLOROQUINE PHOSPHATE]	0	Active	100	–	–	–
Cc1ccc(-c2nn(-c3ccc(C)cc3)cc2/C=C/C(=O)c2ccccc2)cc1	26	–	69.77	4 (≈ 10.6 µM)	2.88 (≈ 7.61 µM)	11.6
Cc1ccc(-c2nn(-c3ccc(C)cc3)cc2/C=N/NC(=S)Nc2ccccc2)cc1	34	–	60.47	3.01 (≈ 7.08 µM)	2.26 (≈ 5.31 µM)	9.23
Cc1ccc(-c2nn(-c3ccc(C)cc3)cc2/C=N/N=C2/SCC(=O)N2c2ccccc2)cc1	10	–	88.37	0.882 (≈ 1.89 µM)	0.58 (≈ 1.25 µM)	10.64
Cc1ccc(-c2nn(-c3ccc(Br)cc3)cc2/C=N/N=c2/scc(-c3ccc(Br)cc3)n2-c2ccccc2)cc1	14	–	83.72	4.06 (≈ 6.07 µM)	2.21 (≈ 3.3 µM)	11.22
Cc1ccc(-c2nn(-c3ccc(Br)cc3)cc2C2CC(c3ccccc3)=NN2c2ccccc2)cc1 (stereo not given)	22	–	74.42	2.91 (≈ 5.46 µM)	1.24 (≈ 2.32 µM)	10.64
Cc1ccc(-c2nn(-c3ccc(Br)cc3)cc2C=O)cc1	30	–	65.11	3.11 (≈ 9.12 µM)	1.82 (≈ 5.33 µM)	8.4
CC(=O)N1N=C(c2ccccc2)CC1c1cn(-c2ccc(C)cc2)nc1-c1ccc(C)cc1 (stereo not given)	18	–	79.07	3.05 (≈ 7.01 µM)	2.31 (≈ 5.32 µM)	10.08
Cc1ccc(-c2nn(-c3ccc(C)cc3)cc2C2CC(c3ccccc3)=NN2c2ccccc2)cc1 (stereo not given)	26	–	69.77	3.09 (≈ 6.59 µM)	1.78 (≈ 3.8 µM)	10.82
O=[N+]([O-])c1ccc(-c2nn(-c3ccc(Br)cc3)cc2/C=N/N=c2/scc(-c3ccc(Br)cc3)n2-c2ccccc2)cc1	28	–	67.44	2.9 (≈ 4.14 µM)	1.07 (≈ 1.53 µM)	12.26
CCC(=O)N1N=C(c2ccccc2)CC1c1cn(-c2ccc(Br)cc2)nc1-c1ccc([N+](=O)[O-])cc1 (stereo not given)	34	–	60.47	2.12 (≈ 3.9 µM)	1.83 (≈ 3.36 µM)	6.82
Cc1ccc(-n2cc(C=O)c(-c3ccc([N+](=O)[O-])cc3)n2)cc1	32	–	62.79	3.64 (≈ 11.9 µM)	1.56 (≈ 5.08 µM)	7.28
CC(=O)N(C1=NN(C(C)=O)C(c2cn(-c3ccc(C)cc3)nc2-c2ccc([N+](=O)[O-])cc2)S1)c1ccccc1 (stereo not given)	18	–	79.07	0.846 (≈ 1.57 µM)	1.21 (≈ 2.24 µM)	10.4
CCC(=O)N1N=C(c2ccccc2)CC1c1cn(-c2ccc(C)cc2)nc1-c1ccc(C)cc1 (stereo not given)	38	–	55.81	1.6 (≈ 3.57 µM)	1.02 (≈ 2.27 µM)	8.84
Cc1ccc(-c2nn(-c3ccc(C)cc3)cc2C=O)cc1	33	–	61.62	4.06 (≈ 14.7 µM)	1.97 (≈ 7.13 µM)	8.62
O=[N+]([O-])c1ccc(-c2nn(-c3ccc(Br)cc3)cc2C2CC(c3ccccc3)=NN2c2ccccc2)cc1 (stereo not given)	32	–	62.79	3.85 (≈ 6.82 µM)	2.01 (≈ 3.56 µM)	9.84
CCC(=O)N1N=C(c2ccccc2)CC1c1cn(-c2ccc(Br)cc2)nc1-c1ccc(C)cc1 (stereo not given)	42	–	51.16	2.04 (≈ 3.98 µM)	1.79 (≈ 3.49 µM)	6.86
Cc1ccc(-c2nn(-c3ccc(Br)cc3)cc2C2CC(c3ccccc3)=NN2)cc1 (stereo not given)	28	–	67.44	2.01 (≈ 4.4 µM)	1.88 (≈ 4.11 µM)	7.88
Cc1ccc(-c2nn(-c3ccc(C)cc3)cc2C2CC(c3ccccc3)=NN2)cc1 (stereo not given)	30	–	65.12	2.84 (≈ 7.25 µM)	2.37 (≈ 6.04 µM)	7.62
O=Cc1cn(-c2ccc(Br)cc2)nc1-c1ccc([N+](=O)[O-])cc1	35	–	59.3	4.84 (≈ 13 µM)	2.03 (≈ 5.45 µM)	8.71
CC(=O)N1N=C(c2ccccc2)CC1c1cn(-c2ccc(Br)cc2)nc1-c1ccc([N+](=O)[O-])cc1 (stereo not given)	26	–	69.77	1.09 (≈ 2.05 µM)	0.89 (≈ 1.68 µM)	6.62
CC(=O)N(C1=NN(C(C)=O)C(c2cn(-c3ccc(Br)cc3)nc2-c2ccc(C)cc2)S1)c1ccccc1 (stereo not given)	12	–	86.05	0.468 (≈ 0.815 µM)	0.74 (≈ 1.29 µM)	12.68
CC(=O)N(C1=NN(C(C)=O)C(c2cn(-c3ccc(C)cc3)nc2-c2ccc(C)cc2)S1)c1ccccc1 (stereo not given)	14	–	83.72	0.862 (≈ 1.69 µM)	0.82 (≈ 1.61 µM)	12.22
Cc1ccc(-c2nn(-c3ccc(Br)cc3)cc2/C=C/C(=O)c2ccccc2)cc1	22	–	74.42	1.03 (≈ 2.32 µM)	1.01 (≈ 2.28 µM)	11.8
Cc1ccc(-c2nn(-c3ccc(Br)cc3)cc2/C=N/NC(=S)Nc2ccccc2)cc1	30	–	65.12	3.62 (≈ 7.39 µM)	2.41 (≈ 4.91 µM)	8.84
Cc1ccc(-n2cc(/C=N/N=c3/scc(-c4ccc(Br)cc4)n3-c3ccccc3)c(-c3ccc([N+](=O)[O-])cc3)n2)cc1	22	–	74.42	3.11 (≈ 4.9 µM)	1.78 (≈ 2.8 µM)	12.12
CCCCCCCCCCCCCCCCOP(=O)([O-])OCC[N+](C)(C)C [MILTEFOSINE]	–	–	–	3.19 (≈ 7.83 µM)	0.3 (≈ 0.736 µM)	–
